In brackets after ≈: the same amount, converted by molar mass.
Columns and labels:
Format in all cases: functional
[1] = tested on: Staphylococcus aureus; assay: Antimicrobial activity against Staphylococcus aureus NCIMB 9515 after 24 hrs by microdilution technique
How it was run: (§1)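 Bacteria were grown on nutrient agar at 37 °C for 24 h. Fresh suspensions were standardized to 10^5 CFU per 100 µL and added to microdilution wells. Compounds were dissolved in DMSO with an initial concentration of 500 µg/mL. Ampicillin served as the positive control, with a DMSO-alone check. Growth was read visually and the MIC recorded.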

[2] = tested on: Cladosporium cladosporioides; assay: Antimicrobial activity against Cladosporium cladosporioides IMI 299104 after 10 days by microdilution technique; conditions: 240 h
How it was run: (§2)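 These plant-pathogenic Cladosporium strains were cultured on potato dextrose agar at 26 °C for 10 days. Suspensions were standardized to 10^4 CFU per 100 µL and tested by microdilution against compound dissolved in DMSO (initial 500 µg/mL). Plates were held at 26 °C for 10 days with daily visual growth checks, and the MIC was recorded. Controls were ketoconazole and DMSO alone.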

[3] = tested on: Trichophyton tonsurans; assay: Antimicrobial activity against Trichophyton tonsurans EQ 4329 after 10 days by microdilution technique; conditions: 240 h
How it was run: (§3)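 Dermatophytes were grown on Sabouraud's dextrose agar at 26 °C for 10 days. Fresh inocula were standardized to 10^4 CFU per 100 µL for broth microdilution against compound in DMSO (initial 500 µg/mL). Plates were kept at 26 °C for 10 days and inspected visually every day, and the MIC was recorded. Controls were ketoconazole and DMSO alone.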

[4] = tested on: Trichophyton mentagrophytes; assay: Antimicrobial activity against Trichophyton mentagrophytes NCPF 224 after 10 days by microdilution technique; conditions: 240 h; how it was run: as §3
[5] = tested on: Escherichia coli; assay: Antimicrobial activity against Escherichia coli NCTC 9002 after 24 hrs by microdilution technique; conditions: NCTC 9002, 24 h; how it was run: as §1
[6] = tested on: Cladosporium herbarum; assay: Antimicrobial activity against Cladosporium herbarum after 10 days by microdilution technique; conditions: 240 h; how it was run: as §2
[7] = tested on: Nannizzia gypsea; assay: Antimicrobial activity against Microsporum gypseum NCPF 40 after 10 days by microdilution technique; conditions: 240 h; how it was run: as §3
[8] = tested on: Epidermophyton floccosum; assay: Antimicrobial activity against Epidermophyton floccosum after 10 days by microdilution technique; conditions: 240 h; how it was run: as §3
[9] = tested on: Bacillus subtilis; assay: Antimicrobial activity against Bacillus subtilis NCTC 10073 after 24 hrs by microdilution technique; conditions: NCTC 10073, 24 h; how it was run: as §1
[10] = tested on: Candida albicans; assay: Antimicrobial activity against Candida albicans after 24 hrs by microdilution technique
How it was run: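 Yeast was cultured on Sabouraud's dextrose agar at 30 °C for 24 h. A fresh suspension was standardized to 10^4 CFU per 100 µL and added to microdilution wells holding compound in DMSO (initial 500 µg/mL). Plates were incubated at 30 °C for 24 h and checked visually for growth to give the MIC. Controls were ketoconazole and DMSO alone.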

[11] = tested on: Pseudomonas aeruginosa; assay: Antimicrobial activity against Pseudomonas aeruginosa NCIMB 10421 after 24 hrs by microdilution technique; how it was run: as §1
[12] = tested on: Trichophyton interdigitale; assay: Antimicrobial activity against Trichophyton interdigitale EQ 4115 after 10 days by microdilution technique; conditions: 240 h; how it was run: as §3

| MIC [1] | MIC [2] | MIC [3] | MIC [4] | MIC [5] | MIC [6] | MIC [7] | MIC [8] | MIC [9] | MIC [10] | MIC [11] | MIC [12] | SMILES |
| --- | --- | --- | --- | --- | --- | --- | --- | --- | --- | --- | --- | --- |
| > 500 µg/mL | > 500 µg/mL | > 500 µg/mL | > 500 µg/mL | > 500 µg/mL | > 500 µg/mL | > 500 µg/mL | > 500 µg/mL | > 500 µg/mL | > 500 µg/mL | > 500 µg/mL | > 500 µg/mL | O=C1C[C@]23C=CCN4CC[C@H]5c6cc7c(cc6N1[C@@]5(CC2)[C@@H]43)OCO7 [SCHIZOZYGINE] |
| > 500 µg/mL | 7.8 µg/mL (≈ 22.3 µM) | 3.9 µg/mL (≈ 11.1 µM) | < 1.95 µg/mL | 250 µg/mL (≈ 714 µM) | 15.6 µg/mL (≈ 44.5 µM) | 1.95 µg/mL (≈ 5.57 µM) | > 1.95 µg/mL | > 500 µg/mL | 7.8 µg/mL (≈ 22.3 µM) | > 500 µg/mL | < 3.9 µg/mL | O=C1[C@H](O)[C@]23C=CCN4CC=C5c6cc7c(cc6N1[C@@]5(CC2)[C@@H]43)OCO7 |
| 125 µg/mL (≈ 388 µM) | > 500 µg/mL | > 500 µg/mL | > 500 µg/mL | > 500 µg/mL | > 500 µg/mL | > 500 µg/mL | > 500 µg/mL | 62.5 µg/mL (≈ 194 µM) | > 500 µg/mL | > 500 µg/mL | > 500 µg/mL | COc1ccc2c(c1)N1C(=O)C[C@]34C=CCN5CC[C@@H]2[C@@H](CC3)[C@]514 [ISOSCHIZOGALINE] |

| SMILES | MIC [1] | MIC [2] | MIC [3] | MIC [4] | MIC [5] | MIC [6] | MIC [7] | MIC [8] | MIC [9] | MIC [10] | MIC [11] | MIC [12] |
| --- | --- | --- | --- | --- | --- | --- | --- | --- | --- | --- | --- | --- |
| CC(=O)N1CCN(c2ccc(OCC3COC(Cn4ccnc4)(c4ccc(Cl)cc4Cl)O3)cc2)CC1 (stereo not drawn) [KETOCONAZOLE] |  | 25 µg/mL (≈ 47 µM) | 50 µg/mL (≈ 94.1 µM) | 6.25 µg/mL (≈ 11.8 µM) |  | 50 µg/mL (≈ 94.1 µM) | 6.25 µg/mL (≈ 11.8 µM) | 25 µg/mL (≈ 47 µM) |  | 25 µg/mL (≈ 47 µM) |  | 25 µg/mL (≈ 47 µM) |
| CC1(C)S[C@@H]2[C@H](NC(=O)[C@H](N)c3ccccc3)C(=O)N2[C@H]1C(=O)O [AMPICILLIN] | 12.5 µg/mL (≈ 35.8 µM) |  |  |  | 20 µg/mL (≈ 57.2 µM) |  |  |  | 12.5 µg/mL (≈ 35.8 µM) |  | 25 µg/mL (≈ 71.5 µM) |  |

Source: ChEMBL document CHEMBL1148127, “Antimicrobial activities of a new schizozygane indoline alkaloid from Schizozygia coffaeoides and the revised structure of isoschizogaline” (2002)
